Runt-SMMHC FRET = inhibitors of human RUNX1 Runt domain binding to CBFb-SMMHC; Q01196+Q13951; inhibition, % at 20 µM; Cerulean-Runt/Venus-CBFb-SMMHC FRET ratio 530/480, 1 h; 220,000 compounds, 0.74% hits;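 active means mean inhibition across duplicate retests at 20 µM reaching about 50%, limit read from the data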;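 further: 0% = DMSO wells and 100% = wells with excess untagged CBFb-SMMHC; inhibitors lower the FRET ratio by blocking Runt binding to CBFb-SMMHC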
Target sequence (Q01196 whole entry, looked up, the tested form may be a part): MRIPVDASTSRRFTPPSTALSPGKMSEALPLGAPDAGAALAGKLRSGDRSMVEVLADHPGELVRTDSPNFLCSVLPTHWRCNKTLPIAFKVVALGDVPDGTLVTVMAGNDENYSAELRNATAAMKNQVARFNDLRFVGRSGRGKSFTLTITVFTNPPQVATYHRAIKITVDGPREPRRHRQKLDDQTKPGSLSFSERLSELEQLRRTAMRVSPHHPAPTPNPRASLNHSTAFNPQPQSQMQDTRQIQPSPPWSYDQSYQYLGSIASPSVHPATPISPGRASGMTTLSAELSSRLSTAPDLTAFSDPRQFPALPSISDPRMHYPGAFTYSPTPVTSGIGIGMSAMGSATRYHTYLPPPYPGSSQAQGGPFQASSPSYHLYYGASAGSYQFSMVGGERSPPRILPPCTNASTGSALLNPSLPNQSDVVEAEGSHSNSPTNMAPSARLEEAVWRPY
Target sequence (Q13951 whole entry, looked up, the tested form may be a part): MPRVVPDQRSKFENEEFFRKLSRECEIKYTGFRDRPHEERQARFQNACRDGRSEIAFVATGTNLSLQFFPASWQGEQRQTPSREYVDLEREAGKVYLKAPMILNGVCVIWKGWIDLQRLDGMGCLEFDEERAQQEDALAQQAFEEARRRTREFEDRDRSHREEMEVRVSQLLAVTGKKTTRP
RanGTP-Imp inh = inhibitors of RanGTP-importin-beta interaction, primary screen, biochemical, FRET, CFP-Ran, YFP-importin-beta, homogeneous. cell-free CFP-Ran/YFP-importin-beta FRET ratio. inhibition, % (no concentration beside the values). 300,000 compounds, 1.1% hits;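 active means more than half of the replicate wells show a fall in the fluorescence ratio signal beyond about 16%, limit read from the data, passing the limit was not always enough; inconclusive means exactly half of the replicate wells pass the set limit; inactive means fewer than half of replicates pass the limit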;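 further: 0% = DMSO wells and 100% = Ran loaded with GDP instead of GTP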
Runt-CBFb FRET = Runt domain-CBFb interaction inhibition; Q01196+Q13951; Cerulean-Runt/Venus-CBFb FRET ratio 530/480, 1 h; inhibition, % at 20 µM; 220,000 compounds, 0.46% hits; AID 1496;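 active means inhibition over about 50% at 20 µM in the single-dose screen, limit read from the data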;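 further: 0% = DMSO wells and 100% = excess unlabeled CBFb competitor control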
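Assay system: Cerulean-Runt domain / Medium: Tris 50 mM pH 7.5, KCl, K2SO4, 0.01% BSA / Timing: protein complex preformed 1 h, compound exposure 1 h, room temperature, dark / Measured by: FRET, excitation 422 nm, emission at 530 and 480 nm / Evaluation: loss of energy transfer signal / Control set: 5 µM unlabeled CBFb as full-inhibition high control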
Calpain2 inh = inhibitors of pig calpain II; AID 1236; 220,000 compounds, 0.37% hits; inhibition, % at 16 µM; purified calpain II, fluorogenic peptide substrate, 30 min;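 active means inhibition above about 50%, limit read from the data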
FAS-TE inh = FAS thioesterase (human) inhibition | recombinant FAS-TE, OMFH fluorogenic substrate, fluorescence endpoint | P49327 | inhibition, % at 15 µM | 360,000 compounds, 0.67% hits;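 active means compounds whose normalised, plate-corrected inhibition of enzyme fluorescence in the single-dose primary screen is 50% or more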;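 further: 0% = DMSO with enzyme and 100% = substrate without enzyme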
FAS-TE conf = FAS thioesterase (human) inhibition, confirmation; shares compounds with FAS-TE inh; recombinant FAS-TE, OMFH fluorogenic substrate, fluorescence; inhibition, % at 15 µM; 2,300 compounds, 45% hits; AID 624325;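 active means compounds inhibiting the enzyme by at least 50% at 15 µM in any one of the replicates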;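 further: 0% = enzyme with DMSO only and 100% = wells lacking enzyme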
Active calls of the source: *; ? = inconclusive; nt = no result shown. An excerpt weighted towards active compounds, which were near 2.1% of everything screened.

SMILES | Runt-SMMHC FRET | RanGTP-Imp inh | Runt-CBFb FRET | Calpain2 inh | FAS-TE inh | FAS-TE conf
CC(C)CNC(=O)C1(C)CCCN1C(=O)c1cc2ccccc2s1 (stereo unspecified) | nt | nt | nt | nt | -8 | nt
CC1CC2(CCCC2)N(C(=O)c2ccccc2)Cc2ccccc21 (stereo unspecified) | -4 | 7 | -3 | 22 | 27 | nt
O=C1c2ccccc2C(=O)N1CCCCN(C(=O)c1cc([N+](=O)[O-])cc([N+](=O)[O-])c1)c1ccc(Cl)cc1 | 2 | 1 | 2 | -4 | 54* | 26
COc1ccccc1NC(=S)N(CCCN(C)C)Cc1cc2cc3c(cc2[nH]c1=O)OCO3 | -11 | -11 | -2 | -92 | -2 | nt
COc1ccc(-c2cnnn2-c2ccc(NC(=O)c3ccc(S(=O)(=O)N4CCCCC4)cc3)cc2)cc1OC | 2 | 4 | -4 | -52 | 88* | 6
C[C@@]12C(=O)Nc3ccc(Br)cc3C(=O)N1[C@H]1c3cc(Br)ccc3OC[C@@H]1[C@@H]2c1ccccc1 | nt | nt | nt | nt | 64* | 23
Cc1cc2c(=O)oc(-c3ccccc3Br)nc2s1 | -2 | -1 | -2 | 0 | 59* | 65*
O=C(COC(=O)c1cc([N+](=O)[O-])ccc1N1CCOCC1)c1ccc(Br)cc1 | nt | 0 | nt | nt | 63* | 7
Cc1ccc(N(CC(=O)NC2CCCC2)C(=O)CCC(=O)Nc2nc(C)cs2)cc1 | nt | ? | nt | nt | -2 | nt
CS(=O)(=O)Nc1cccc(C2=NN(C(=O)CCCC(=O)O)C(c3cccs3)C2)c1 (stereo unspecified) | nt | -5 | nt | nt | 0 | nt
Cc1ccc([N+](=O)[O-])cc1NC(=O)CCc1ccccc1 | -3 | -1 | 0 | 2 | 50* | 52*
COc1ccccc1-c1cc(C(=O)N/N=C/C=C/c2ccccc2[N+](=O)[O-])c2ccccc2n1 | -2 | 0 | -3 | -280 | 63* | 21
CCn1c(Cl)c(C=O)s/c1=N\S(=O)(=O)c1ccccc1 | 18 | -4 | 33 | 18 | 76* | 33
CC(=O)Nc1cccc(Oc2cc(C#N)c(C#N)cc2N2CCCCCC2)c1 | -5 | -2 | 0 | -96 | 39 | nt
O=C(/C=C/c1cccc([N+](=O)[O-])c1)NCCc1ccc(F)cc1 | 2 | 1 | -2 | -8 | 52* | 51*
O=C(CCc1ccccc1)Nc1ccc(S(=O)(=O)NC2=NCCCCC2)cc1 | nt | nt | nt | nt | -4 | nt
COc1ccc(C(=O)N/C(=C\c2cn(S(=O)(=O)N(C)C)c3ccccc23)C(=O)NCCCN2CCOCC2)cc1 | nt | 4 | nt | nt | 57* | 74*
C/C(=N\Nc1ccc2nncn2n1)c1ccc(Br)s1 | -4 | 1 | -3 | -14 | 0 | nt
CCc1cccc(NC(=O)COC(=O)c2cc([N+](=O)[O-])ccc2N2CCOCC2)c1 | nt | -3 | nt | nt | 87* | 89*
CCN1CCN(c2nc3c(c(=O)[nH]c(=O)n3C)n2Cc2ccccc2)CC1 | nt | -6 | nt | nt | -5 | nt
CCOc1ccc(NC(=O)Cn2nnc(C(=O)NCc3cccs3)c2N)cc1 | nt | -1 | nt | nt | -7 | nt
COc1ccccc1NC(=O)c1nc(S(=O)(=O)Cc2ccccc2)ncc1Cl | nt | 1 | nt | nt | 55* | 19
O=C(/C=C/c1cccc([N+](=O)[O-])c1)N1CCN(c2ccccn2)CC1 | nt | 2 | nt | nt | 51* | 42
COc1cc([N+](=O)[O-])cc(/C=N/NC(=O)c2cncc(Br)c2)c1O | -19 | 0 | -10 | -26 | 59* | 71*
O=C(O)c1cc2ccc(O)cc2oc1=O | nt | nt | nt | nt | -9 | nt
SMILES | Runt-SMMHC FRET | RanGTP-Imp inh | Runt-CBFb FRET | Calpain2 inh | FAS-TE inh | FAS-TE conf
COc1ccc([N+](=O)[O-])cc1NC(=O)c1ccc(CN(c2ccc(C)c(C)c2)S(C)(=O)=O)cc1 | 0 | 0 | -1 | -14 | 68* | 34
Cc1ccc(NC2=CC(=O)CC(C)(C)C2)cc1F | nt | 5 | nt | nt | -3 | nt
C/[N+]([O-])=C\c1cccc(OCCN2CCN(c3ncc(C(F)(F)F)cc3Cl)CC2)c1 | nt | -1 | nt | nt | -2 | nt
COc1ccc(C(C#N)N2CCC(c3ccccc3)=N2)cc1 (stereo unspecified) | nt | -2 | nt | nt | 7 | nt
Cc1nnc(SCC(=O)Nc2sc3c(c2C(=O)c2ccccc2)CCCC3)s1 | -3 | 10 | -1 | 39 | -12 | nt
CN(C(=O)c1cccc(NC(=O)Cc2ccc(NC(=O)C3CCCN(S(=O)(=O)c4cccc([N+](=O)[O-])c4)C3)cc2)c1)C1CCCC1 (stereo unspecified) | nt | nt | nt | nt | 69* | 19
O=C(NC(=S)Nc1ccccc1Br)C1CCC1 | nt | 3 | nt | nt | 2 | nt
O=S(=O)(Nc1cccc(-c2ccc(N3CCCCCC3)nn2)c1)c1cccc(F)c1 | nt | 4 | nt | nt | 61* | 1
COc1ccc(C(=O)NCCNC(=O)c2ccc(OC)cc2)cc1 | nt | -4 | nt | nt | -2 | nt
N#CC1(NC(=O)COC(=O)c2cc([N+](=O)[O-])ccc2N2CCCC2)CCCCC1 | nt | 7 | nt | nt | 66* | 75*
COC(=O)c1ccc(S(=O)(=O)N2CCN(C(c3ccccc3)c3ccccc3)CC2)n1C | -1 | 3 | -4 | -17 | 55* | 7
CC(C)Cn1c2c(c(O)c(C(=O)Nn3c(Cc4ccccc4)nc4ccccc4c3=O)c1=O)CCCC2 | 2 | ? | -7 | -11 | 54* | 9
Cc1cn(C2OC(COC(=O)c3ccccc3)C(OC(=O)c3ccccc3)C2OC(=O)c2ccccc2)c(=O)[nH]c1=O (stereo unspecified) | -6 | -2 | 0 | -97 | 87* | 5
Cn1c(Cl)c(/C=N/OC(=O)C(C)(C)C)c2ccccc21 | 2 | 4 | -3 | 4 | 19 | nt
O=C(Cc1ccsc1)NNC(=O)c1cccc(Cl)c1 | nt | 1 | nt | nt | -2 | nt
COc1ccc(NC(=O)c2cc3ccccc3oc2=O)cc1 | nt | nt | nt | nt | -7 | nt
Cc1cccc2cc(CN(Cc3cccs3)S(=O)(=O)c3ccc4c(c3)OCCO4)c(=O)[nH]c12 | 2 | 2 | 2 | -14 | 73* | 26
CCOC(=O)c1ccc(-n2c(CN3CCC(O)CC3)nc3ccc([N+](=O)[O-])cc3c2=O)cc1 | 0 | 6 | -1 | -47 | -6 | nt
CCOC(=O)[C@H]1[C@H]2COc3cc(OC)ccc3[C@@H]2N2C(=O)c3cc(OC)ccc3NC(=O)[C@@]12C | nt | nt | nt | nt | -2 | nt
Fc1ccc(/C=C\c2nccc3c2[nH]c2ccccc23)cc1 | 37 | 4 | 12 | -125 | 36 | nt
COC(=O)c1ccc(NC(=O)c2nc(S(=O)(=O)Cc3cccc(C)c3)ncc2Cl)cc1 | nt | 4 | nt | nt | 55* | 29
Cc1cccn2c(=O)c3cc(C#N)c(=O)n(-c4c(C)n(C)n(-c5ccccc5)c4=O)c3nc12 | 49 | 2 | 14 | -66 | -2 | nt
CCc1cc(=O)oc2cc(OC(C)C(=O)N3CC[C@@]4(O)CCCC[C@H]4C3)ccc12 (stereo partly specified) | nt | nt | nt | nt | -1 | nt
COc1cc(OC)c(N2CC(C(=O)NCCC3=CCCCC3)CC2=O)cc1Cl (stereo unspecified) | nt | nt | nt | nt | 61* | 67*
Cc1ccc(-c2nc(CSCC(=O)N3CCN(c4ccccn4)CC3)c(C)o2)cc1 | 0 | -1 | 2 | -1 | 0 | nt

Screening results: PubChem, several laboratories
